Article PMC8153786 (ACS Omega, 2021)
Like-named read-outs stand apart in the source and are kept apart here.

Tests used:
bovine serum albumin = conditions: BSA–flavonol interactions ref 69; cited from earlier work
hCCL2-M = hCCL2-M (Homo sapiens, UniProt P13500, P31A); test: Flavonol fluorescence quenching titration of hCCL2 monomer; format: binding; conditions: for quenching constant (Kq) / number of binding sites: hCCL2-M (monomer); for quenching constant (Kq): Stern–Volmer, 25 °C, 50 μM protein; for number of binding sites: double-logarithmic plot
Outline: (§1)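 Each CCL2 variant (WT dimer or monomer, E. coli BL21(DE3)-expressed) was held at 50 μM and titrated with 10–100 μM flavonol from a 20 mM DMSO stock, at 25 °C. Trp W59 was excited at 295 nm and emission read at 300–450 nm, slits 5 nm. Buffer-only additions served as controls; runs in triplicate. Ksv and Kq came from Stern–Volmer analysis; Ka and n from a double-logarithmic plot, nonlinear regression and Scatchard analysis.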

mCCL2-WT [1] = target: T1, mCCL2-WT (Mus musculus, UniProt P10148); test: Flavonol fluorescence quenching titration of mCCL2-WT; format: binding, murine; conditions: for quenching constant (Kq) / number of binding sites: mCCL2-WT; for quenching constant (Kq): Stern–Volmer, 25 °C, 50 μM protein; for number of binding sites: double-logarithmic plot
Outline: as §1

mCCL2-WT [2] = target: T1, mCCL2-WT; test: 1H–15N HSQC NMR titration, chemical shift perturbation; format: binding, murine; conditions: mCCL2-WT 100 μM, protein/flavonol 1:5, comparison among the three flavonols
Outline: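 15N-labelled WT murine protein, expressed in E. coli BL21(DE3), at 100 μM in 50 mM Na2HPO4/50 mM NaCl, pH 6.0. 1H–15N HSQC spectra recorded at 500 MHz and 25 °C. Flavonol from a 20 mM DMSO stock was added stepwise up to protein/ligand 1:5. Per-residue CSP was calculated from combined ΔδH and ΔδN.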

hCCL2-WT = hCCL2-WT (Homo sapiens, UniProt P13500); test: Flavonol fluorescence quenching titration of hCCL2-WT; format: binding; conditions: for quenching constant (Kq) / number of binding sites: hCCL2-WT; for quenching constant (Kq): Stern–Volmer, 25 °C, 50 μM protein; for number of binding sites: double-logarithmic plot
Outline: as §1

mCCL2-M = mCCL2-M (Mus musculus, UniProt P10148, P31A); test: Flavonol fluorescence quenching titration of mCCL2 monomer; format: binding, murine; conditions: for quenching constant (Kq): Stern–Volmer, 50 μM protein
Outline: as §1

canine distemper virus = conditions: comparison with morin ref 67; cited from earlier work
[3] = mCCL2-M (monomer), double-logarithmic plot

Sequence of hCCL2-WT (P13500 24-99): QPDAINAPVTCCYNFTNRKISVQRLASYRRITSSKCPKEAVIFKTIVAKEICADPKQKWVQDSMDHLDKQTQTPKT
Sequence of hCCL2-M (P13500 24-99 P31A): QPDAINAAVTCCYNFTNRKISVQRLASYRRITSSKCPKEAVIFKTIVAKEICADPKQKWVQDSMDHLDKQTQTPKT
Sequence of mCCL2-M (P10148 24-148 P31A): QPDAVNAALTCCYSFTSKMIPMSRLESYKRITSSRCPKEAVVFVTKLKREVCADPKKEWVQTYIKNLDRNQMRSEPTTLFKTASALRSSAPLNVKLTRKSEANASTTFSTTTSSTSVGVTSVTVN

Row | Kd (hCCL2-M) [µM] | quenching constant (Kq) (hCCL2-M) | number of binding sites (hCCL2-M) | Kd (mCCL2-WT [1]) [µM] | quenching constant (Kq) (mCCL2-WT [1]) | number of binding sites (mCCL2-WT [1]) | perturbation of resonances in CSP maps (mCCL2-WT [2]) | Kd (hCCL2-WT) [µM] | quenching constant (Kq) (hCCL2-WT) | number of binding sites (hCCL2-WT) | Kd (mCCL2-M) [µM] | quenching constant (Kq) (mCCL2-M; mCCL2-M (monomer), 25 °C) | Kd (mCCL2-M; dissociation constant (Kd), mCCL2-M (monomer), double-logarithmic plot, 25 °C) [µM] | number of binding sites (mCCL2-M; [3]) | SMILES | binding constants (Ka) (bovine serum albumin) [L/mol] | inhibitory activity (canine distemper virus)
1 | 25 ± 4 | 5.3 × 10^12 m^–1 s^–1 | 1.1 ± 0.1 | 24 ± 6 | 5.0 × 10^12 m^–1 s^–1 | 1.1 ± 0.2 | the least | 26 ± 5 | 5.2 × 10^12 m^–1 s^–1 | 1.1 ± 0.1 | 26 ± 5 | 5.1 × 10^12 m^–1 s^–1 |  |  | O=c1c(O)c(-c2ccc(O)cc2)oc2cc(O)cc(O)c12 [kaempferol, 3,5,7-trihydroxy-2-(4-hydroxyphenyl)chromen-4-one] | 2.57e+06 | 
2 | 0.43 ± 0.02 | 6.2 × 10^12 m^–1 s^–1 | 1.2 ± 0.2 | 0.42 ± 0.03 | 6.1 × 10^12 m^–1 s^–1 | 1.1 ± 0.2 | largest perturbation of resonances | 0.38 ± 0.04 | 5.8 × 10^12 m^–1 s^–1 | 1.3 ± 0.2 |  | 6.3 × 10^12 m^–1 s^–1 | 0.4 ± 0.03 | 1.2 ± 0.1 | O=c1c(O)c(-c2cc(O)c(O)c(O)c2)oc2cc(O)cc(O)c12 [myricetin, 3,5,7-trihydroxy-2-(3,4,5-trihydroxyphenyl)chromen-4-one] | 4.9e+08 | 
3 |  |  |  |  |  |  |  |  |  |  |  |  |  |  | O=c1c(O)c(-c2ccccc2)oc2cc(O)cc(O)c12 [galangin, reference compound] | 643000 | 
4 | 3.6 ± 0.5 | 5.4 × 10^12 m^–1 s^–1 | 1.2 ± 0.1 | 3.9 ± 0.5 | 4.3 × 10^12 m^–1 s^–1 | 1.2 ± 0.2 |  | 3.5 ± 0.7 | 4.2 × 10^12 m^–1 s^–1 | 1.1 ± 0.1 | 3.7 ± 0.4 | 5.7 × 10^12 m^–1 s^–1 |  | 1.1 ± 0.2 | O=c1c(O)c(-c2ccc(O)c(O)c2)oc2cc(O)cc(O)c12 [quercetin, 2-(3,4-dihydroxyphenyl)-3,5,7-trihydroxychromen-4-one] | 3.65e+07 | higher inhibitory activity than morin
